High-throughput results: PubChem, several laboratories
Wee1 stabilizer: Wee1 degradation inhibitors, primary screen, cell-based, HeLa, Wee1K328M-luciferase, luminescence; Wee1-like protein kinase (Homo sapiens), P30291; HeLa Luc-Wee1K328M stability; 100% = proteasome inhibitor MG132 effect; reporter increase, % at 5 µM; 220,000 compounds, 1.2% hits; AID 1321, 2008;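 active means activation above the mean of all tested compounds plus 3 SD, set per screening run, cut at about 8.8% in these data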;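 further: cells exposed to compound for 20 h before luminescence read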
Platelet DG rel: inhibitors of platelet dense granule secretion, primary screen, cell-based, MLPCN, human platelets; human platelet-rich plasma, SFLLRN dense granule ATP release, luminescence; inhibition, %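 (compounds screened at 7.5 µM in platelet-rich plasma)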; 300,000 compounds, 0.22% hits; AID 1663, 2009;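 active means mean replicate score, as percent of positive control, at or above 50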
FXIIa inh: human FXIIa protease inhibitors, primary screen, biochemical, 1536-well; Coagulation factor XII (Homo sapiens), P00748; purified FXIIa, Boc-QGR-AMC fluorogenic substrate, 2 h; inhibition, % at 5 µM; 220,000 compounds, 0.3% hits; AID 800, 2007; in the data active means inhibition above about 40%
FXIa inh 1536: human FXIa protease inhibitors, primary screen, biochemical, 1536-well; purified FXIa, Boc-Glu-Ala-Arg-AMC fluorogenic substrate; inhibition, % at 5 µM; 220,000 compounds, 0.14% hits;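 active means inhibition of at least 40%; inactive means inhibition below 40%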;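 further: fluorescence of freed AMC excited at 355 nm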
Target sequence (P03951 19-387 limits assumed): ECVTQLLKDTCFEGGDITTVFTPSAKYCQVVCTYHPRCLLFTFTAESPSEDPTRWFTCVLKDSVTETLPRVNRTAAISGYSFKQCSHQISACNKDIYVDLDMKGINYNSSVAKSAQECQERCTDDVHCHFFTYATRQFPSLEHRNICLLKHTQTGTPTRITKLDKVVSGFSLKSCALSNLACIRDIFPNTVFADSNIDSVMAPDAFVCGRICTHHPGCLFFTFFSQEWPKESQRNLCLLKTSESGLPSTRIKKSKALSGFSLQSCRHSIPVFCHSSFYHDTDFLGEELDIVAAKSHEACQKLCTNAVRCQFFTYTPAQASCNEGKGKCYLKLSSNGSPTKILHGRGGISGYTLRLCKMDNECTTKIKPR
Target sequence (P03951 388-625 limits assumed): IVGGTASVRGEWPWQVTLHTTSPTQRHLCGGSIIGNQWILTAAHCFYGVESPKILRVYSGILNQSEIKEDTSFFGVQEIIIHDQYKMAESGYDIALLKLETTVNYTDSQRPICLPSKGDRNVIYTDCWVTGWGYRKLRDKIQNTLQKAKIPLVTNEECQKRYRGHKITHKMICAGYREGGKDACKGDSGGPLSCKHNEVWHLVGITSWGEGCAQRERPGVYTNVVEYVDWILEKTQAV
thrombin 1536: human alpha-thrombin inhibitors, primary screen, counter-screen for coagulation protease inhibitor project, biochemical, 1536-well, fluorogenic AMC substrate; Boc-VPR-AMC fluorogenic substrate cleavage; inhibition, % at 5 µM; 220,000 compounds, 0.26% hits; AID 1046, 2008;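 active means inhibition at or above 40%; inactive means inhibition below 40%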
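Material: human alpha-thrombin protein; Also added: Boc-VPR-AMC substrate, 15 µM final; Timing: enzyme reaction carried out at room temperature; Signal: fluorescence, ex 355 nm, em 460 nm; Measure: % inhibition of thrombin; Controls: enzyme without compound as high, wells lacking enzyme as low.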
hK5 inh: human KLK5 protease inhibitors, primary screen, biochemical, 1536-well | Kallikrein-5 (Homo sapiens), Q9Y337 | recombinant hK5, fluorogenic AMC substrate cleavage | inhibition, % at 5 µM | 210,000 compounds, 0.59% hits | AID 873, 2007;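 active means inhibition of 40% or more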
Hits are given with their value; – = inactive; · = no result shown. Rows were chosen to be rich in hits. Some 1.8% of all compounds tested hit in one or more screens of this group.

SMILES | Wee1 stabilizer | Platelet DG rel | FXIIa inh | FXIa inh 1536 | thrombin 1536 | hK5 inh
CC(C)(C)c1[nH]nc2c1C(c1cccnc1)C(C#N)=C(N)O2 (stereo not drawn) | 9.9 | – | – | – | – | –
Nc1c(-c2ccc(Cl)cc2)cnn1-c1ccccc1 | · | – | · | · | · | ·
CCCn1c(SC(C(=O)Nc2cccc(OC)c2)c2ccccc2)nc2ccccc2c1=O (stereo not drawn) | – | – | – | – | – | –
Cc1noc(C)c1COc1ccccc1C(=O)N1CCN(S(=O)(=O)c2ccccc2F)CC1 | · | – | · | · | · | ·
CCNC(=O)C1CCCN1S(=O)(=O)c1ccc(OC)cc1 (stereo not drawn) | – | – | – | – | – | –
CCOc1cc(/C=C\c2nc(O)c([N+](=O)[O-])c(=O)[nH]2)ccc1OC(C)C | · | – | · | · | · | ·
O=C(OCC(=O)c1c[nH]c2ccccc12)C1=COCCO1 | 11 | – | – | – | – | –
Cc1ccc(OCc2nnc(SCC(=O)c3ccccc3)n2Cc2ccco2)cc1 | – | – | – | – | – | –
COC(=O)CC1C(=O)NCCN1Cc1cn(-c2ccc(C)cc2)nc1-c1cccc(C)c1 (stereo not drawn) | – | – | – | – | – | –
Nc1ncnc(Nc2ccccc2)n1 | · | – | · | · | · | ·
O=C(Nc1ccccc1)c1oc2ccccc2c1NC(=O)C1CC1 | · | – | · | · | · | ·
CCN1C(=O)/C(=C\c2ccco2)C(C(=O)OC)=C1C | – | – | 43.1 | – | – | –
O=C(COc1ccc2oc(-c3ccco3)cc(=O)c2c1)N1CCCCC1 | – | – | – | – | – | –
O=C(N/N=C\c1c(O)ccc2ccccc12)c1ccc(Cn2cccn2)o1 | – | – | – | – | – | –
CC(C)(NC(=O)c1cc(Cl)c2ccccc2c1O)C(=O)O | – | – | – | – | – | –
Cc1nnc(NC(=O)CCC(=O)NCc2ccco2)s1 | 10.0 | – | – | – | – | –
COc1cc2c(cc1OC)-c1cc(NC3CCCCCC3)nc(=O)n1CC2 | – | 82.2 | – | – | – | –
Cc1cccc(C(CC(=O)NCc2ccco2)c2ccccc2)c1O (stereo not drawn) | – | – | – | – | – | –
OCC1OC(n2cnc3c(NC4CCCC4)ncnc32)C(O)C1O (stereo not drawn) | · | 82 | · | · | · | ·
O=C(/C=C/c1c(F)cccc1Cl)c1ccc(O)cc1 | 11 | – | – | – | – | –
CN1C(=O)/C(=N/OC(=O)c2ccccc2)c2ccccc21 | – | – | 53 | 47 | 46 | –
CCCCCSc1nnc(-c2cc(Br)ccc2N)c(=O)[nH]1 | – | – | – | – | – | 42
COc1ccc(N2C(=NC(=O)C3CCCO3)SC3CS(=O)(=O)CC32)cc1 (stereo not drawn) | · | – | · | · | · | ·
CCOc1c(Cl)cc(CNCc2ccccn2)cc1OC | 9.0 | – | – | – | – | –
O=C(N1CCCC1)C12CC3CC(CC(C3)C1)C2 | – | – | – | – | – | –
SMILES | Wee1 stabilizer | Platelet DG rel | FXIIa inh | FXIa inh 1536 | thrombin 1536 | hK5 inh
Cc1ccc(-n2c(C)cc(/C=c3/sc4nc5ccccc5n4c3=O)c2C)cc1 | – | 61 | – | – | – | –
CCCOc1ccc(N2C(=O)CC(NCCc3ccc(S(N)(=O)=O)cc3)C2=O)cc1 (stereo not drawn) | 9.7 | – | – | – | – | –
Cc1cc2c(NC(=O)Nc3ccccc3)cccc2nn1 | – | – | – | – | – | 56.7
O=C(c1cccc(C(=O)N2CCC(O)(c3ccccc3)CC2)c1)N1CCC(O)(c2ccccc2)CC1 | · | – | · | · | · | ·
COC(=O)CSc1nnc(-c2sc3cc(OC)ccc3c2Cl)n1C | – | – | 48 | – | – | –
CC(=O)c1ccc(NC(=O)c2ccn[nH]2)cc1 | – | 50 | – | – | – | –
CCc1ccc(-c2ccc(SCc3ccccn3)nn2)cc1 | 9.1 | – | – | – | – | –
Cc1ccc(CNC(=O)Nc2cccs2)cc1 | 9.1 | – | – | – | – | –
O=[N+]([O-])c1ccc(N2CCCCC2)cc1 | – | – | – | – | – | 40
